Compound activity as filed in PubChem BioAssay.
M4 PAM = positive allosteric modulators of human muscarinic M4 receptor; P08173; CHO-K1 hM4/Gqi5, Fluo-8 calcium fluorescence, ACh EC20; 0% = ACh EC20, 100% = maximal ACh; activation, % at 3 µM; actives 0.4% (n = 360,000); AID 624126;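 active means activation above its plate's cutoff, the mean activation of sample wells plus 3 SD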
CHRM4 agonist = CHRM4 agonism in calcium assay. CHO-K1 hM4/Gqi5, Fluo-8 calcium fluorescence; vehicle 0%, full acetylcholine response 100%. activation, % at 3 µM. actives 0.14% (n = 360,000). P08173;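 active means activation above the run mean over all test wells plus 3 SD, cut at about 32% in these data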;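 further: peak over basal fluorescence ratio per well then scaled between controls; 0% = DMSO wells and 100% = acetylcholine at EC100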
M5 antag = CHRM5 antagonism in calcium assay. inhibition, % at 3 µM. CHO-hM5 cells, Fluo-8 calcium fluorescence, ACh EC80. actives 0.59% (n = 360,000);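 active means inhibition above a per-plate cutoff, the mean of that plate's test compounds plus 3 SD, cut at about 27% in these data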;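 further: 0% = acetylcholine EC80 with DMSO and 100% = DMSO without agonist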
Target sequence (P08912 whole entry, looked up): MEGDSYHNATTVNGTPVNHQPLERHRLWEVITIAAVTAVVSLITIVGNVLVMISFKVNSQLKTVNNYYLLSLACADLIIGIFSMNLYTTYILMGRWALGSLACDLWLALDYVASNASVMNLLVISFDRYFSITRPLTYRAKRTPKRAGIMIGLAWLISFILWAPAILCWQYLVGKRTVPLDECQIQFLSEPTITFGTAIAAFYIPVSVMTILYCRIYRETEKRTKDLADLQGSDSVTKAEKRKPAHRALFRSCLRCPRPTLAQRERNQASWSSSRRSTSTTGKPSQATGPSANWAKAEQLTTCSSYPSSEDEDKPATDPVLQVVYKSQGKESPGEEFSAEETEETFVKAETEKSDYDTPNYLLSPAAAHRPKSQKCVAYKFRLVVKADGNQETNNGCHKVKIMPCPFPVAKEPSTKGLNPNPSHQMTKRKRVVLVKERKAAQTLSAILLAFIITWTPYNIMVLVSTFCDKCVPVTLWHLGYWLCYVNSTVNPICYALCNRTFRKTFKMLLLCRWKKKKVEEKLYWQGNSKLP
CHRM5 agonist = agonists of human muscarinic M5 receptor (CHRM5) | P08912 | CHO-K1 hM5 cells, Fluo-8 calcium fluorescence; 0% DMSO wells, 100% maximal acetylcholine response | activation, % at 3 µM | actives 0.19% (n = 360,000) | AID 624037;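 active means activation above the run's mean over test compounds plus 3 SD, cut at about 23% in these data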;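 further: signal is peak over basal fluorescence ratio across the kinetic read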
M5 PAM = potentiates acetylcholine response at human M5 receptor; CHO-K1 hM5, Fluo-8 calcium, ACh EC20 PAM; 0% = ACh EC20, 100% = ACh EC100; activation, % at 3 µM; actives 0.3% (n = 360,000); AID 624038;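 active means activation above the run cutoff, the mean activation of all test compounds plus 3 SD, cut at about 18% in these data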
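Test system: CHO-K1 hM5 cells / Doses: single-point, 3 µM nominal / Times: Post-acetylcholine fluorescence recording 140 s / Technique: Fluo-8 calcium fluorescence / Measure: Max/basal fluorescence ratio as % of EC20–EC100 ACh window / Benchmarks: low control EC20 acetylcholine (0%), high control EC100 acetylcholine (100%) / Replicates: one well per compound, no replicates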
CHRM4 antagonist = blocks acetylcholine activation of human M4 receptor; actives 0.73% (n = 360,000); inhibition, % at 3 µM; P08173; CHO-hM4 cells, ACh EC80, Fluo-8 calcium fluorescence; AID 624125;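 active means inhibition above its plate's cutoff, the mean inhibition of sample wells plus 3 SD, cut at about 27% in these data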;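 further: 0% = acetylcholine EC80 with DMSO and 100% = DMSO without agonist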
* = called active by the depositor. Hits are enriched below; roughly 1.9% of the tested compounds scored in any of these assays.

SMILES	M4 PAM	CHRM4 agonist	M5 antag	CHRM5 agonist	M5 PAM	CHRM4 antagonist
COc1ccc(CC(N)c2csc(NC(=O)c3cc(C(C)(C)C)nn3Cc3ccccc3)n2)cc1 (stereo unspecified)	-11	4	-4	-2	-6	13
OCC1CCCN(c2nc(CN3CCCCC3)nc3scc(-c4ccccc4)c23)C1 (stereo unspecified)	-17	2	-1	-10	-8	9
C/C(=N\NC(=O)c1nn(C)c(C)c1Br)c1cccc(NC(=O)c2ccoc2C)c1	5	2	11	-4	22*	17
CC(=O)c1ccc(NC(=O)Nc2cccc(Cl)c2)cc1	-8	15	28*	8	-21	12
Cc1ccc2c(c1)cc1c(=O)n(CC(=O)N(C)c3ccccc3)nc(C)n12	16*	2	-12	1	5	3
CCOC(=O)c1c(NC(=O)CN2C(=O)NC(C)(c3ccc(OC(F)F)cc3)C2=O)sc(C)c1C (stereo unspecified)	6	18	17	15	4	18
CCn1c(SCC(=O)OC)nnc1-c1c[nH]c2ccccc12	7	1	8	-2	3	5
CC(C1CC2CCC1C2)n1c(-c2ccco2)n[nH]c1=S (stereo unspecified)	2	0	29*	-6	-15	-3
COc1ccc(OC)c(-c2csc(NC(=O)Cc3ccccc3F)n2)c1	-20	0	8	-3	-2	54*
O=C(O)C(Cc1c[nH]c2ccccc12)NS(=O)(=O)c1ccc2ccccc2c1 (stereo unspecified)	20*	0	-13	-2	7	-16
CC(C)CNCC(=O)N1c2ccccc2Sc2ccccc21	-16	2	74*	-14	-50	52*
CC1=NOC(=O)/C1=C\c1ccc(-c2ccc(Cl)c(C(=O)O)c2)o1	-4	1	9	-1	5	-2
CC(CNC1CCCCC1)OC(=O)c1ccc([N+](=O)[O-])cc1 (stereo unspecified)	-9	1	3	-11	0	18
CN1CCC(OC(=O)c2ccccc2)CC1	-1	0	10	-9	-12	-6
COC(=O)c1cn(NC(=O)c2cc(OC)cc(OC)c2)c(=O)c2ccccc12	10	2	0	-3	-6	4
Cc1cc(C)cc(C(=O)NCC(=O)OCC(=O)NCC(F)(F)F)c1	2	1	-9	1	18*	12
COc1ccc(Cl)cc1N1CC(c2nc3ccccc3[nH]2)CC1=O (stereo unspecified)	2	7	-1	3	-3	-8
CC1CCC2(CC1)NC(=O)N(NC(=O)c1ccc(OC(C)C)cc1)C2=O (stereo unspecified)	-2	7	2	3	-7	-2
COc1ccc(C(C)(O)c2nc(-c3cccc(NC(C)=O)c3)cs2)cc1 (stereo unspecified)	-2	6	3	3	0	11
O=[N+]([O-])c1ccc(/C=C/C2=NN(c3ccccc3)C(c3ccco3)C2)cc1 (stereo unspecified)	-9	15	42*	43*	-13	16
CC[N+](C)(CC)CCOC(=O)C1c2ccccc2Oc2ccccc21	-17	1	99*	-2	-18	99*
Cc1c(C(=O)N(CCO)Cc2ccccc2)oc2c(F)cccc12	2	3	-9	2	-1	1
Cc1cc2cc(CNC(=O)c3ccc(S(=O)(=O)N4CCCCC4)cc3)ccc2n1C	-7	6	0	2	-8	16
CN(C)c1ccc(/C=C/c2nc3ccccc3c(=O)n2CCO)cc1	-20	42*	13	22	-16	9
CN(C)CCOC(=O)C1(c2ccccc2)CCCC1	-25	1	86*	-8	-20	77*
SMILES	M4 PAM	CHRM4 agonist	M5 antag	CHRM5 agonist	M5 PAM	CHRM4 antagonist
CN(CC(=O)Nc1ccc(F)cc1)C(=O)CN1C(=O)NC(CCc2ccccc2)C1=O (stereo unspecified)	3	1	-2	-1	-3	-26
COc1ccc(-c2ccc(CN3C(C)C(=O)N(Cc4cn(Cc5ccco5)nn4)CCS3(=O)=O)cc2)cc1 (stereo unspecified)	-4	3	17	-2	-4	1
Cc1cc(C)n2nc(SCC(=O)N3CCC(C)CC3)nc2n1	1	1	19	-1	3	0
O=C(CN1C(=O)NC2(CCCCC2)C1=O)Nc1cccc2ncccc12	24*	0	8	1	-8	-25
O=C(C[n+]1cccc(/C=N/O)c1)NC(=O)Nc1ccccc1	1	1	-3	-2	-2	-3
O=C(Cn1ncc(Cl)c(Cl)c1=O)N1CCN(S(=O)(=O)c2ccc3ccccc3c2)CC1	0	1	16	-5	2	-8
O=C(Nn1cnnc1)c1cc(Cl)cc(Cl)c1	-3	2	5	-4	-5	-5
CCN1/C(=C/c2ccc3cc(C)ccc3[n+]2CC)Sc2ccccc21	-9	14	60*	24*	-21	33*
NC(=O)c1ccccc1Nc1nc(NCCO)nc(N2CCCC2)n1	9	1	-1	6	2	-8
CC(C(=O)NCC1CCCCC1)N1CCN(S(=O)(=O)c2cccs2)CC1 (stereo unspecified)	-2	1	1	-1	1	6
CCN(CC)CCNC(=O)c1ccc(NC(=O)C2CCN(c3ncnc4sc(C)c(C)c34)CC2)cc1	8	80*	2	-7	-4	58*
CC(C)(C)c1ccc(OCC(O)CS(=O)(=O)c2ccccn2)cc1 (stereo unspecified)	3	13	-8	3	-2	-11
C[C@@H]1CN([C@H](C)CO)C(=O)CCCn2nncc2CO[C@H]1CN(C)Cc1ccc(Oc2ccccc2)cc1	-13	1	3	-4	-4	37*
COc1ccccc1C(=O)COC(=O)c1ccccc1O	6	2	33*	-4	-13	-6
COCCCNc1nc2ccccc2nc1NS(=O)(=O)c1cccc(Cl)c1	0	1	-8	-2	5	-7
Cc1cc(NC(=O)CCCN2C(=O)c3cccc4cccc(c34)C2=O)no1	19*	-1	4	-2	15	-28
CCCCCOc1ccc(Br)cc1/C(C)=N/NC1=NCCN1	-11	2	9	-10	-15	10
COc1cc2cc(C(=O)NCCc3c[nH]c4ccccc34)c(N)nc2cc1OC	-3	33*	25	24*	-22	7
C[C@@H]1CCCCO[C@@H](CN(C)C(=O)Cc2ccccc2)[C@@H](C)CN([C@H](C)CO)C(=O)c2cc(N(C)C)ccc2O1	3	-1	8	0	-3	-8
O=C(NC(O)C(=O)c1ccc(F)cc1)c1ccc(F)cc1 (stereo unspecified)	3	6	-9	6	4	-16
